ChEMBL document CHEMBL1177711, “Novel quinolizidinyl derivatives as antiarrhythmic agents: 2. Further investigation” (J Med Chem, 2010)

Columns and labels:
[1] = Negative chronotropic activity against potassium-induced contraction in guinea pig left atrium assessed as decrease atrial rate at 0.5 uM relative to control; type: functional, Cavia porcellus, Cardiac atrium; parameters: scale not given: the % may be the effect or the level left
Aorta [2] = test: Vasorelaxant activity in potassium depolarized guinea pig aortic strip assessed as inhibition of calcium-induced contraction at 100 uM; type: functional; conditions: Cavia porcellus
[3] = Negative chronotropic activity against potassium-induced contraction in guinea pig left atrium assessed as decrease atrial rate; type: functional, tissue-based; conditions: Cavia porcellus, Cardiac atrium
[4] = Negative inotropic activity against potassium-induced contraction in guinea pig left atrium assessed as decrease in developed tension; type: functional, tissue-based; conditions: Cavia porcellus, Cardiac atrium
[5] = Negative chronotropic activity against potassium-induced contraction in guinea pig left atrium assessed as decrease atrial rate at 100 uM relative to control; type: functional, Cavia porcellus, Cardiac atrium; parameters: scale not given: the % may be the effect or the level left
[6] = Negative inotropic activity against potassium-induced contraction in guinea pig left atrium assessed as decrease in developed tension at 10 uM relative to control; type: functional, Cavia porcellus, Cardiac atrium; parameters: scale not given: the % may be the effect or the level left
[7] = Antiarrhythmic activity in sinusoidal alternating current-induced guinea pig left atrium assessed as increase in current strength at which extra beats occur measured every 30 mins; type: functional, tissue-based; conditions: Cavia porcellus, Cardiac atrium, 0.5 h
Outline: (§1)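 Isolated guinea pig left atria, electrically driven at 1 Hz, were exposed to sinusoidal alternating current to induce arrhythmia. The read-out was the rise in the ac-arrhythmia threshold over concentrations up to 100 μM.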

[8] = Antiarrhythmic activity in sinusoidal alternating current-induced guinea pig left atrium assessed as increase in current strength at which extra beats occur at 50 uM measured every 30 mins; type: functional, Cavia porcellus, Cardiac atrium; outline: as §1
[9] = Cardioprotective effect in Langendorff perfused guinea pig spontaneously beating […] assessed as duration of ventricular action potential at 10 uM (RVb = 140 to 161 +/- 2 to 8 ms); type: functional, Cavia porcellus, Cardiac ventricle
Outline: (§2)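 Whole guinea pig hearts were Langendorff-perfused and their ECG recorded at graded concentrations. Intervals read were PR (atrioventricular conduction time), QT (ventricular action potential duration) and QRS (intraventricular conduction time).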

[10] = Cardioprotective effect in Langendorff perfused guinea pig spontaneously beating […] assessed as duration of ventricular action potential at 1 uM (RVb = 140 to 161 +/- 2 to 8 ms); type: functional, Cavia porcellus, Cardiac ventricle; outline: as §2
[11] = Cardioprotective effect in Langendorff perfused guinea pig spontaneously beating […] assessed as atrioventicular conduction time at 1 uM (RVb = 50 to 55 +/- 1 to 4 ms); type: functional; conditions: Cavia porcellus; outline: as §2
[12] = Cardioprotective effect in Langendorff perfused guinea pig spontaneously beating […] assessed as duration of ventricular action potential at 0.1 uM (RVb = 140 to 161 +/- 2 to 8 ms); type: functional, Cavia porcellus, Cardiac ventricle; outline: as §2
[13] = Cardioprotective effect in Langendorff perfused guinea pig spontaneously beating […] assessed as duration of ventricular action potential at 0.01 uM (RVb = 140 to 161 +/- 2 to 8 ms); type: functional, Cavia porcellus, Cardiac ventricle; outline: as §2
[14] = Cardioprotective effect in Langendorff perfused guinea pig spontaneously beating […] assessed as duration of ventricular action potential at 0.001 uM (RVb = 140 to 161 +/- 2 to 8 ms); type: functional, Cavia porcellus, Cardiac ventricle; outline: as §2
[15] = Cardioprotective effect in Langendorff perfused guinea pig spontaneously beating […] assessed as intraventicular conduction time at 10 uM (RVb = 19 to 24 +/- 1 to 2 ms); type: functional; conditions: Cavia porcellus; outline: as §2
[16] = Cardioprotective effect in Langendorff perfused guinea pig spontaneously beating […] assessed as intraventicular conduction time at 1 uM (RVb = 19 to 24 +/- 1 to 2 ms); type: functional; conditions: Cavia porcellus; outline: as §2
[17] = Cardioprotective effect in Langendorff perfused guinea pig spontaneously beating […] assessed as intraventicular conduction time at 0.1 uM (RVb = 19 to 24 +/- 1 to 2 ms); type: functional; conditions: Cavia porcellus; outline: as §2
[18] = Cardioprotective effect in Langendorff perfused guinea pig spontaneously beating […] assessed as intraventicular conduction time at 0.01 uM (RVb = 19 to 24 +/- 1 to 2 ms); type: functional; conditions: Cavia porcellus; outline: as §2
[19] = Cardioprotective effect in Langendorff perfused guinea pig spontaneously beating […] assessed as intraventicular conduction time at 0.001 uM (RVb = 19 to 24 +/- 1 to 2 ms); type: functional; conditions: Cavia porcellus; outline: as §2
[20] = Cardioprotective effect in Langendorff perfused guinea pig spontaneously beating […] assessed as atrioventicular conduction time at 10 uM (RVb = 50 to 55 +/- 1 to 4 ms); type: functional; conditions: Cavia porcellus; outline: as §2
[21] = Cardioprotective effect in Langendorff perfused guinea pig spontaneously beating […] assessed as atrioventicular conduction time at 0.1 uM (RVb = 50 to 55 +/- 1 to 4 ms); type: functional; conditions: Cavia porcellus; outline: as §2
[22] = Cardioprotective effect in Langendorff perfused guinea pig spontaneously beating […] assessed as atrioventicular conduction time at 0.01 uM (RVb = 50 to 55 +/- 1 to 4 ms); type: functional; conditions: Cavia porcellus; outline: as §2
[23] = Cardioprotective effect in Langendorff perfused guinea pig spontaneously beating […] assessed as atrioventicular conduction time at 0.001 uM (RVb = 50 to 55 +/- 1 to 4 ms); type: functional; conditions: Cavia porcellus; outline: as §2
Heart [24] = test: Cardioprotective effect in Langendorff perfused guinea pig spontaneously beating […] assessed as heart rat at 0.001 uM (RVb = 175 to 190 +/- 5 to 11 bpm); type: functional, Cavia porcellus
Heart [25] = test: Cardioprotective effect in Langendorff perfused guinea pig spontaneously beating […] assessed as heart rat at 0.01 uM (RVb = 175 to 190 +/- 5 to 11 bpm); type: functional, Cavia porcellus
Heart [26] = test: Cardioprotective effect in Langendorff perfused guinea pig spontaneously beating […] assessed as heart rat at 0.1 uM (RVb = 175 to 190 +/- 5 to 11 bpm); type: functional, Cavia porcellus
Heart [27] = test: Cardioprotective effect in Langendorff perfused guinea pig spontaneously beating […] assessed as heart rat at 1 uM (RVb = 175 to 190 +/- 5 to 11 bpm); type: functional, Cavia porcellus
Heart [28] = test: Cardioprotective effect in Langendorff perfused guinea pig spontaneously beating […] assessed as heart rat at 10 uM (RVb = 175 to 190 +/- 5 to 11 bpm); type: functional, Cavia porcellus
Aorta [29] = test: Vasorelaxant activity in potassium depolarized guinea pig aortic strip assessed as inhibition of calcium-induced contraction at 50 uM; type: functional; conditions: Cavia porcellus
[30] = Negative chronotropic activity against potassium-induced contraction in guinea pig left atrium assessed as decrease atrial rate at 10 uM relative to control; type: functional, Cavia porcellus, Cardiac atrium; parameters: scale not given: the % may be the effect or the level left
[31] = Antiarrhythmic activity in sinusoidal alternating current-induced guinea pig left atrium assessed as increase in current strength at which extra beats occur at 10 uM measured every 30 mins; type: functional, Cavia porcellus, Cardiac atrium; outline: as §1
[32] = Negative chronotropic activity against potassium-induced contraction in guinea pig left atrium assessed as decrease atrial rate at 50 uM relative to control; type: functional, Cavia porcellus, Cardiac atrium; parameters: scale not given: the % may be the effect or the level left
[33] = Negative inotropic activity against potassium-induced contraction in guinea pig left atrium assessed as decrease in developed tension at 0.1 uM relative to control; type: functional, Cavia porcellus, Cardiac atrium; parameters: scale not given: the % may be the effect or the level left
[34] = Negative inotropic activity against potassium-induced contraction in guinea pig left atrium assessed as decrease in developed tension at 50 uM relative to control; type: functional, Cavia porcellus, Cardiac atrium; parameters: scale not given: the % may be the effect or the level left

SMILES: Cc1cc(C(=O)c2ccccc2)cc(C)c1NC(=O)C[C@@H]1CCCN2CCCC[C@H]12
- Activity [1]: 70%

SMILES: CCN(CC)CCNC(=O)c1ccc(N)cc1 [PROCAINAMIDE]
- inhibition at 100 µM (Aorta [2]): 2%

SMILES: Cc1cc(C(=O)c2ccccc2)ccc1NC(=O)C[C@@H]1CCCN2CCCC[C@H]12
- EC50 [3]: 6140 nM
- EC50 [4]: 44 nM
- Activity [5]: 59%
- Activity [6]: 79%
- EC50 [7]: 150 nM
- Activity [8]: 64%
- Activity [9]: 170 ms
- Activity [10]: 162 ms
- AV conduction time [11]: 56 ms
- Activity [12]: 155 ms
- Activity [13]: 154 ms
- Activity [14]: 158 ms
- intraventricular conduction time [15]: 25 ms
- intraventricular conduction time [16]: 22 ms
- intraventricular conduction time [17]: 23 ms
- intraventricular conduction time [18]: 20 ms
- intraventricular conduction time [19]: 23 ms
- AV conduction time [20]: 57 ms
- AV conduction time [21]: 53 ms
- AV conduction time [22]: 54 ms
- AV conduction time [23]: 54 ms
- Activity (Heart [24]): 177 bpm
- Activity (Heart [25]): 171 bpm
- Activity (Heart [26]): 158 bpm
- Activity (Heart [27]): 145 bpm
- Activity (Heart [28]): 137 bpm

SMILES: CCN(CC)CC(=O)Nc1c(C)cccc1C [LIDOCAINE]
- inhibition at 50 µM (Aorta [29]): 14%

SMILES: Cc1cccc(C)c1NCCSC[C@@H]1CCCN2CCCC[C@H]12
- inhibition at 100 µM (Aorta [2]): 34%
- EC50 [3]: 8420 nM
- Activity [30]: 62%
- Activity [6]: 37%
- EC50 [7]: 310 nM
- Activity [31]: 129%
- Activity [9]: 175 ms
- Activity [10]: 170 ms
- AV conduction time [11]: 57 ms
- Activity [12]: 168 ms
- Activity [13]: 162 ms
- Activity [14]: 160 ms
- intraventricular conduction time [15]: 26 ms
- intraventricular conduction time [16]: 25 ms
- intraventricular conduction time [17]: 24 ms
- intraventricular conduction time [18]: 23 ms
- intraventricular conduction time [19]: 23 ms
- AV conduction time [20]: 60 ms
- AV conduction time [21]: 55 ms
- AV conduction time [22]: 55 ms
- AV conduction time [23]: 55 ms
- Activity (Heart [24]): 186 bpm
- Activity (Heart [25]): 185 bpm
- Activity (Heart [26]): 179 bpm
- Activity (Heart [27]): 158 bpm
- Activity (Heart [28]): 142 bpm

SMILES: COc1ccc2c(c1)nc(-c1ccccc1)c(=O)n2C[C@H]1CCCN2CCCC[C@@H]12
- inhibition at 100 µM (Aorta [2]): 11%
- EC50 [3]: 15300 nM
- EC50 [4]: 31 nM
- Activity [6]: 85%
- Activity [8]: 30%

SMILES: C=C[C@H]1CN2CC[C@H]1C[C@@H]2[C@@H](O)c1ccnc2ccc(OC)cc12 [QUINIDINE]
- inhibition at 50 µM (Aorta [29]): 30%
- AV conduction time [11]: 60 ms
- intraventricular conduction time [15]: 39 ms
- intraventricular conduction time [16]: 35 ms
- intraventricular conduction time [17]: 31 ms
- intraventricular conduction time [18]: 27 ms
- intraventricular conduction time [19]: 25 ms
- AV conduction time [20]: 70 ms
- AV conduction time [21]: 57 ms
- AV conduction time [22]: 54 ms
- AV conduction time [23]: 53 ms

SMILES: O=C(C[C@@H]1CCCN2CCCC[C@H]12)Nc1c(Cl)cccc1Cl
- inhibition at 100 µM (Aorta [2]): 6%
- EC50 [4]: 100 nM
- Activity [32]: 15%
- Activity [8]: 32%

SMILES: Cc1cc(C)c(NC(=O)C[C@@H]2CCCN3CCCC[C@H]23)c(C)c1
- inhibition at 100 µM (Aorta [2]): 2%
- EC50 [4]: 10 nM
- Activity [8]: 49%
- Activity [33]: 54%

SMILES: CC(=O)Nc1ccc(C(=O)NC[C@@H]2CCCN3CCCC[C@H]23)cc1
- Activity [1]: 14%
- EC50 [4]: 56 nM

SMILES: COc1cc(N)c(Cl)cc1C(=O)NC[C@@H]1CCCN2CCCC[C@H]12
- inhibition at 100 µM (Aorta [2]): 6%
- EC50 [4]: 350 nM
- Activity [32]: 22%
- Activity [34]: 95%
- EC50 [7]: 6730 nM
- Activity [8]: 113%

SMILES: Cc1cccc(C)c1OC[C@@H]1CCCN2CCCC[C@H]12
- inhibition at 100 µM (Aorta [2]): 26%

SMILES: Cc1cc(C)c(NCC[C@@H]2CCCN3CCCC[C@H]23)c(C)c1
- inhibition at 100 µM (Aorta [2]): 37%
- EC50 [4]: 34 nM
- Activity [32]: 44%
- Activity [6]: 89%
- EC50 [7]: 8150 nM
- Activity [31]: 63%

SMILES: CCCCc1oc2ccccc2c1C(=O)c1cc(I)c(OCCN(CC)CC)c(I)c1
- AV conduction time [11]: 56 ms
- intraventricular conduction time [15]: 24 ms
- intraventricular conduction time [16]: 22 ms
- intraventricular conduction time [17]: 21 ms
- intraventricular conduction time [18]: 20 ms
- intraventricular conduction time [19]: 20 ms
- AV conduction time [20]: 58 ms
- AV conduction time [21]: 55 ms
- AV conduction time [22]: 55 ms
- AV conduction time [23]: 54 ms
